Results published in ChEMBL document CHEMBL4145619, “Computer-Assisted Discovery of Retinoid X Receptor Modulating Natural Products and Isofunctional Mimetics” (J Med Chem, 2018).
Active and inactive are the calls of the source.

What was measured:
Assay type in all cases: cell-based
[1] = biological target: T1, Peroxisome proliferator-activated receptor delta (Homo sapiens) (UniProt Q03181); assay: Transactivation of human Gal4-fused PPARdelta LBD expressed in HEK293T cells at 30 uM after 12 to 14 hrs by dual-glo luciferase assay
T1 sequence (whole entry): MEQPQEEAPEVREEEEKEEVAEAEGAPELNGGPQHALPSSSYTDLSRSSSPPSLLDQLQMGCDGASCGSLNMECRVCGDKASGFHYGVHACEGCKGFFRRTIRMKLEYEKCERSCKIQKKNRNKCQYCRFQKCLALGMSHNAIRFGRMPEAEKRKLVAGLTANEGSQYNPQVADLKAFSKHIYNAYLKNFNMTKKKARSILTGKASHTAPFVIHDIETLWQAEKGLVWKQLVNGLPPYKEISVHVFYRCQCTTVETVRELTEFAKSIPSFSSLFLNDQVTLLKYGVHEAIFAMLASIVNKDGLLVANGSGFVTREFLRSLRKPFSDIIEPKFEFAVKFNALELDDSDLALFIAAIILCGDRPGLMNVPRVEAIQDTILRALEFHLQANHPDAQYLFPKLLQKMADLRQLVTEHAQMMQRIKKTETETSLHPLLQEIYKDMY
Procedure, shortened: (§1)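 Single-concentration selectivity profiling in Gal4-hybrid reporter gene assays in HEK293T cells. Each nuclear receptor construct (RAR, PPAR, LXR, FXR, CAR, VDR, PXR, RXR) was tested at 30 μM.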

[2] = biological target: T2, Peroxisome proliferator-activated receptor alpha (Homo sapiens) (UniProt Q07869); assay: Transactivation of human Gal4-fused PPARalpha LBD expressed in HEK293T cells at 30 uM after 12 to 14 hrs by dual-glo luciferase assay; procedure, shortened: as §1
T2 sequence (whole entry): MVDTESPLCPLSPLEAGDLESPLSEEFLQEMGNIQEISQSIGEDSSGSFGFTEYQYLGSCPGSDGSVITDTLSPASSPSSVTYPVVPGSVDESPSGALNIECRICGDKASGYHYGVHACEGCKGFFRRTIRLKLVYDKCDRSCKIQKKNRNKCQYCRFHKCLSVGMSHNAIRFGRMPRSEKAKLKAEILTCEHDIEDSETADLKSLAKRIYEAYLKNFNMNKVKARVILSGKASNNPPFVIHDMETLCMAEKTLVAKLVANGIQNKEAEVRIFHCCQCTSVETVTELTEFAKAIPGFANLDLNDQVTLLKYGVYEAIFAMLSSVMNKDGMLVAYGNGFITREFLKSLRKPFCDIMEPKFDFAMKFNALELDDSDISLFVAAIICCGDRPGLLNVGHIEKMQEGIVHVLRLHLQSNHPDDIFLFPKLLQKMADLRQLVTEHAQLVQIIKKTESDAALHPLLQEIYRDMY

[3] = biological target: T3, Oxysterols receptor LXR-alpha (Homo sapiens) (UniProt Q13133); assay: Transactivation of human Gal4-fused LXRalpha LBD expressed in HEK293T cells at 30 uM after 12 to 14 hrs by dual-glo luciferase assay; procedure, shortened: as §1
T3 sequence (whole entry): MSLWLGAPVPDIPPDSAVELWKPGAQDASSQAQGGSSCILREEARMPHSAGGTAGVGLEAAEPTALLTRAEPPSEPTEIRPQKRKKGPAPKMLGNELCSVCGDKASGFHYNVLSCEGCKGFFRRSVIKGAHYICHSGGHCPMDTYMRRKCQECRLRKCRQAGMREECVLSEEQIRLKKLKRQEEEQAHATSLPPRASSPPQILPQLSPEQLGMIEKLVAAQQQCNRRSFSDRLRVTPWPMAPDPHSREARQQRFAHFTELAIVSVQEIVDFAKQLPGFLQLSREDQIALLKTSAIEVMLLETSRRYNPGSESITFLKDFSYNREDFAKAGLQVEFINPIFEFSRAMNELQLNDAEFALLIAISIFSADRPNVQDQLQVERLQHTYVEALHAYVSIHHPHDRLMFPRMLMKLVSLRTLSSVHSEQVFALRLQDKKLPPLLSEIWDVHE

[4] = biological target: T4, Peroxisome proliferator-activated receptor gamma (Homo sapiens) (UniProt P37231); assay: Transactivation of human Gal4-fused PPARgamma LBD expressed in HEK293T cells at 30 uM after 12 to 14 hrs by dual-glo luciferase assay; procedure, shortened: as §1
T4 sequence (whole entry): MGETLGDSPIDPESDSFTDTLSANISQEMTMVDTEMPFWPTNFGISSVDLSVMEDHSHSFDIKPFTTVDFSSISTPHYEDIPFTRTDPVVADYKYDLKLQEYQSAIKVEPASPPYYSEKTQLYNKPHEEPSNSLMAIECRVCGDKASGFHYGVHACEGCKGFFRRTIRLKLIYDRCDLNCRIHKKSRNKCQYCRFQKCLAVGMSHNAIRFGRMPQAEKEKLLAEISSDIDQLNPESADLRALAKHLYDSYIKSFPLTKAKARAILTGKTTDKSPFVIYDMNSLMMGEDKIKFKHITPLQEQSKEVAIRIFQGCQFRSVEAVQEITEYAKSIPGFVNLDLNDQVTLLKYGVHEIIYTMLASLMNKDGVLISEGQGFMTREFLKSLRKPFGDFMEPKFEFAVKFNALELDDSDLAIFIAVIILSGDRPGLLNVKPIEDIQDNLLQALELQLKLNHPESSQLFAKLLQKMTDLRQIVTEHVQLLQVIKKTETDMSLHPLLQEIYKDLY

[5] = biological target: T5, Bile acid receptor (Homo sapiens) (UniProt Q96RI1); assay: Transactivation of human Gal4-fused FXR LBD expressed in HEK293T cells at 30 uM after 12 to 14 hrs by dual-glo luciferase assay; procedure, shortened: as §1
T5 sequence (whole entry): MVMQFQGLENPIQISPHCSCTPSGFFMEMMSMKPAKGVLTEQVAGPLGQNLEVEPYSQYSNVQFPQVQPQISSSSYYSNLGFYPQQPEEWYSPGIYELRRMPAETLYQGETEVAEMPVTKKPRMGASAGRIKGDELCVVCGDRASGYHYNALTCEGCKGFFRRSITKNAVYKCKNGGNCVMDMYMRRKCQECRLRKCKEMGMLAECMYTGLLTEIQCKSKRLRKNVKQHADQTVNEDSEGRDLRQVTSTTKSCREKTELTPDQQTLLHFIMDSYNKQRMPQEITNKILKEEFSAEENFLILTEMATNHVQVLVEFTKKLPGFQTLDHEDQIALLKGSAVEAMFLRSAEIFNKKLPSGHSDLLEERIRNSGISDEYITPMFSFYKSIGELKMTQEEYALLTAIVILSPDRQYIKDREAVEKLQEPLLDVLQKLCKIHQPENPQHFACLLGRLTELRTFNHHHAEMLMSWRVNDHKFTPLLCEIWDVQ

Measured: Activity

CC1=C2[C@H](/C=C(\C)C(=O)O)CC[C@@H](C)[C@H]2CC1 [VALERENIC ACID]
inactive: all assays above
